Screening data: PubChem, several laboratories
A selection: hits, their analogues and other compounds. The true share with any hit is near 3.8%.
Yeast growth inh: reduces growth of yeast BB579 in restrictive medium | actives 0.51% (n = 140,000) | inhibition, % at 10 µM | S. cerevisiae BB579 growth, OD615, 48 h | AID 804;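 active = inhibition above a set limit, 3 SD over the mean compound inhibition, cut at about 44% in these data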
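System: Saccharomyces cerevisiae DeaD strain BB579, replicative lifespan model yeast. Buffer or medium: restrictive glucose-based CSMM-D medium. Doses: one dose, 10 µM compound with 0.25% DMSO. Timing: 4 h preincubation and 48 h exposure at 30 °C. Detection: turbidity as optical density at 615 nm. Benchmarks: amphotericin B 10 µg/mL, positive.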
Yeast life ext: extends the lifespan of yeast. S. cerevisiae growth with nicotinamide, OD615; deaD strain in restrictive glucose medium. inhibition of the nicotinamide effect, % at 10 µM. actives 0.68% (n = 130,000);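 active = inhibition above a set limit, placed 3 SD over the median of all compounds, cut at about 26% in these data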;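 also: 0% = nicotinamide-treated wells and 100% = cells grown without nicotinamide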
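Assay system: DeaD-strain S. cerevisiae. Medium: CSMM-D glucose medium, restrictive. Reagent: nicotinamide, 1.5 mM, co-present with compound. Compound: 10 µM single point, 0.25% DMSO. Schedule: culture preincubation 4 h, compound exposure 48 h, both 30 °C. Detection: absorbance at 615 nm.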
RAM network inh: blocks the yeast RAM network; inhibition, % at 50 µM; actives 1.8% (n = 190,000); S. cerevisiae dse1pr::URA3 reporter, 5-FOA growth OD615, 2 d; analog-sensitive cbk1-as2 kinase mutant strain;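 active = inhibition above a set limit, 3 SD over mean compound inhibition, cut at about 8.4% in these data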;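 also: 0% = DMSO-only wells with no growth and 100% = 10 µM 1-NA-PP1 full growth; inhibition rescues growth on 5-FOA so higher OD means more RAM inhibition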
SDO1 yeast rescue: sdo1-depleted yeast growth rescue | S. cerevisiae sdo1-depleted JHY4D growth rescue, OD600 30 h; hits give high values; pdr5 snq2 efflux-pump mutant strain | z-score at 10 µM | actives 0.21% (n = 140,000);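 active = z-score above 3 at both the 24 hr and the 30 hr optical density reads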;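 also: z-score against mean and SD of all compound wells on the same plate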
Measles CPE: protection of cells from measles virus; Measles virus-infected cells, CPE protection, absorbance; protection (pct of control), % at 4 µM; actives 1.5% (n = 140,000); AID 841; in the data active = protection mostly above about 24%, no sharp cut-off; inactive = mostly below about 26%
Starred values were filed as active, the others as inactive.

`O=C(O)c1ccc(N2Cc3ccccc3C2)cc1O` gave Yeast growth inh -24, Yeast life ext -15, RAM network inh 3, SDO1 yeast rescue -0.02 and Measles CPE 71*.
For CCCC(=O)Nc1cc(Cl)ccc1N1CCN(C(=O)CC)CC1 the results were Yeast growth inh -11, Yeast life ext -14, RAM network inh -1, SDO1 yeast rescue -0.64 and Measles CPE 6.
`Nc1nc(-c2ccc(Cl)cc2)nn1C(=O)c1ccco1` gave RAM network inh 1.
For O=C(COC(=O)c1cc[n+]([O-])cc1)NCCc1ccc(Cl)cc1Cl the results were RAM network inh 2.
Screening O=[N+]([O-])c1ccc(Sc2nc3ccccc3o2)c([N+](=O)[O-])c1 returned Yeast growth inh 99*, Yeast life ext -11, RAM network inh -1, SDO1 yeast rescue -2.7 and Measles CPE 27.
O=C(NCC1CCCO1)C(c1cccs1)N(Cc1cccs1)C(=O)c1ccc(-c2ccccc2)[nH]1 (stereo not given) was read as Yeast growth inh -18, Yeast life ext 0, RAM network inh 8.4*, SDO1 yeast rescue -0.96 and Measles CPE 5.
`COc1cc(-c2noc(-c3cccs3)n2)cc(OC)c1OC` gave Yeast growth inh -35, Yeast life ext -7, RAM network inh 3, SDO1 yeast rescue 0.47 and Measles CPE 17.
`CC(=NCCc1c(C)[nH]c2ccc(C)cc12)C1=C(O)CC(c2ccccc2)CC1=O` (stereo not given) gave Yeast growth inh -12, Yeast life ext 58*, RAM network inh 3, SDO1 yeast rescue -1.1 and Measles CPE -1.
C1=C(CCNCC2CCCCC2)CCCC1 was read as Yeast growth inh -43, Yeast life ext -5, RAM network inh -1, SDO1 yeast rescue 0.06 and Measles CPE 2.
`CC(=O)NN1C(=O)c2ccccc2NC1c1ccoc1` (stereo not given) gave RAM network inh 1.
`COc1ccc(N(C(=O)COc2cccc(C)c2)S(=O)(=O)c2ccc(C)cc2)cc1` gave Yeast growth inh -44, Yeast life ext 19, RAM network inh 9.7*, SDO1 yeast rescue -0.89 and Measles CPE 3.
CCOc1cccc(-c2nnc(SCC(=O)Nc3cc(OC)cc(OC)c3)n2N)c1 was read as Yeast growth inh -51, Yeast life ext -11, RAM network inh 1, SDO1 yeast rescue -0.84 and Measles CPE 9.
For OC(COCc1cccs1)CN1CCN(c2ccccc2Cl)CC1 (stereo not given) the results were Yeast growth inh -41, Yeast life ext 6, RAM network inh 1, SDO1 yeast rescue 0.53 and Measles CPE 20.
CCOC(=O)CCSCC(=O)N1N=C(c2cccs2)CC1c1ccc(C)cc1 (stereo not given) was read as Yeast growth inh -33, Yeast life ext 10, RAM network inh 9.3*, SDO1 yeast rescue -0.42 and Measles CPE 18.
Screening COCCNC(=O)NC12CC3CC(CC(C3)C1)C2 returned RAM network inh 0.
For O=C(CNS(=O)(=O)c1ccccc1)Nc1ccc2c(c1)OCO2 the results were RAM network inh 1.
Screening CC(C)N=C(NS(=O)(=O)c1ccccc1)C(Cl)(Cl)Cl returned Yeast growth inh -28, Yeast life ext 40*, RAM network inh 1, SDO1 yeast rescue -1.8 and Measles CPE 22.
For COc1cc2c(=O)n(-c3ccc(C)cc3)c(=O)n(CC(=O)c3ccc4c(c3)OCO4)c2cc1OC the results were Yeast growth inh -53, Yeast life ext -1, RAM network inh 9.1*, SDO1 yeast rescue -2.6 and Measles CPE 8.
Cc1cc(SCC(=O)OCC(=O)NCc2ccc3c(c2)OCO3)c(C)cc1Br was read as Yeast growth inh -16, Yeast life ext -1, RAM network inh 11*, SDO1 yeast rescue 0.39 and Measles CPE 2.
`O=C(N/N=C/c1c[nH]c2ccc(Br)cc12)c1ccncc1` gave Yeast growth inh -30, Yeast life ext 4, RAM network inh 0, SDO1 yeast rescue -0.29 and Measles CPE 29*.
Screening O=C(OCc1nnc(-c2ccccc2)o1)c1ccc(S(=O)(=O)NCc2ccco2)cc1 returned Yeast growth inh -54, Yeast life ext -9, RAM network inh 2, SDO1 yeast rescue 0.25 and Measles CPE 4.
Screening COc1ccccc1OCCN1CSC(=S)N(C)C1 returned Yeast growth inh 53*, Yeast life ext 14, RAM network inh -1, SDO1 yeast rescue -2 and Measles CPE 34*.
For COC(=O)CCC(=O)NC(=S)Nc1ccccc1F the results were RAM network inh 0.
For CCOc1ccc(NC(=O)Nc2ccc3c(c2)N(C)C(=O)CS3)cc1 the results were Yeast growth inh -40, Yeast life ext -5, RAM network inh 11*, SDO1 yeast rescue -0.31 and Measles CPE 41*.
`Cc1cccc(NC(=S)NCc2ccc(F)cc2)c1` gave Yeast growth inh 11, Yeast life ext -4, RAM network inh -1, SDO1 yeast rescue -1.3 and Measles CPE 4.
Screening COc1ccc(-c2nc(N3CCCCCC3)sc2C(=O)c2ccccc2)cc1 returned Yeast growth inh -50, Yeast life ext 1, RAM network inh 7, SDO1 yeast rescue -0.24 and Measles CPE 20.
CCC(C(=O)OCC(=O)Nc1cc(Cl)cc(Cl)c1)c1ccccc1 (stereo not given) was read as Yeast growth inh -63, Yeast life ext 2, RAM network inh 11*, SDO1 yeast rescue -0.98 and Measles CPE 5.
For Cc1nonc1CN(C)C(=O)CC1C(=O)NCCN1Cc1cccc(C(F)(F)F)c1 (stereo not given) the results were RAM network inh 2.
`Cc1ccc(-n2c(O)c(C=Nc3ccc4c(c3)OCO4)c3ccccc3c2=O)cc1C` gave Yeast growth inh -58, Yeast life ext -14, RAM network inh 10*, SDO1 yeast rescue 0.15 and Measles CPE 6.
CCOc1ccc(NC(=S)N2CCc3cc(OC)c(OC)cc3C2COc2ccc3c(C)cc(=O)oc3c2)cc1 (stereo not given) was read as Yeast growth inh -24, Yeast life ext 5, RAM network inh 9.9*, SDO1 yeast rescue 0.8 and Measles CPE 6.
For Cc1ccccc1N/C(SCc1cccc(Br)c1)=C(/C#N)C(N)=O the results were Yeast growth inh -21, Yeast life ext 10, RAM network inh 5, SDO1 yeast rescue 1 and Measles CPE 12.
`N#C/C(=N\Nc1ccccc1F)c1nc(-c2ccccc2)cs1` gave RAM network inh 9.8*.
CCOC(=O)c1nnc(-c2ccc(C)cc2)nc1Sc1cccc(Cl)c1 was read as Yeast growth inh -60, Yeast life ext 3, RAM network inh 4, SDO1 yeast rescue -1.1 and Measles CPE 2.
For COc1cccc(NC(=O)CSc2nnc(-c3cc(C)n(-c4ccccc4)c3C)o2)c1 the results were Yeast growth inh -24, Yeast life ext -1, RAM network inh 9.3*, SDO1 yeast rescue -1.9 and Measles CPE 5.
Screening Cc1cc(SCC(=O)c2ccc3c(c2)OCO3)nc2ccccc12 returned Yeast growth inh -3, Yeast life ext -7, RAM network inh 8, SDO1 yeast rescue -1.4 and Measles CPE 31*.
